Assay results: ChEMBL document CHEMBL4819061, “New bioactive 5-arylcarboximidamidopyrazolo[3,4-c]pyridines: Synthesis, cytotoxic activity, mechanistic investigation and structure-activity relationships” (Eur J Med Chem, 2021)

What was measured:
Assay type in all cases: functional, cell-based
[1] = tested on: HT-1080; test: Cytotoxicity against human HT-1080 cells assessed as reduction in cell viability incubated for 72 hrs by MTT assay; conditions: HT-1080, 72 h
Method in brief: (§1)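 Cancer lines (MDA-MB-231, HT-1080, PC-3) were grown in DMEM with 10% FBS and penicillin/streptomycin at 37 °C in 5% CO₂. About 5000 cells/well adhered overnight, then serial compound dilutions were added for 72 h, with matching DMSO dilutions (0.5–0.0008% v/v) as controls. MTT (1 mg/ml final, serum-free phenol-red-free DMEM) ran 4 h, was solubilised in 2-propanol, and OD read at 550 nm (ref 690). IC50 is the concentration halving OD versus untreated, mean of three independent experiments.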

[2] = tested on: PC-3; test: Cytotoxicity against human PC-3 cells assessed as reduction in cell viability incubated for 72 hrs by MTT assay; conditions: PC-3, 72 h; method in brief: as §1
[3] = tested on: MDA-MB-231; test: Cytotoxicity against human MDA-MB-231 cells assessed as reduction in cell viability incubated for 72 hrs by MTT assay; conditions: MDA-MB-231, 72 h; method in brief: as §1

Compound | IC50 [1] [µM] | IC50 [2] [µM] | IC50 [3] [µM]
N=C(Nc1cccc(C(F)(F)F)c1)c1cc2cn[nH]c2cn1 | 36.5 | > 50 | > 50
N=C(Nc1ccccc1)c1cc2c(-c3ccccc3)n[nH]c2cn1 | 22 | 23 | 11
CN1CCN(c2ccc(NC(=N)c3cc4c(-c5ccccc5)n[nH]c4cn3)cc2)CC1 | 11.4 | 17.1 | 15.9
COc1cc(Nc2nc(C(=N)Nc3ccc(N4CCN(C)CC4)cc3)cc3c(-c4ccccc4)n[nH]c23)cc(OC)c1OC | 3.4 | 4.3 | 4.6
COc1cc(Nc2nc(C(=N)Nc3cccc(C(F)(F)F)c3)cc3c(-c4ccccc4)n[nH]c23)cc(OC)c1OC | 6.7 | 13.9 | 7.6
Cn1ncc2cc(C(=N)Nc3cccc(C(F)(F)F)c3)ncc21 | 33.8 | > 50 | > 50
COc1ccc(Cn2nc(-c3ccccc3)c3cc(C(=N)Nc4ccccc4)nc(N4CCOCC4)c32)cc1 | 6.2 | 16.4 | 21.2
COc1ccc(Cn2nc(-c3ccccc3)c3cc(C(=N)Nc4cccc(C(F)(F)F)c4)nc(N4CCOCC4)c32)cc1 |  |  | > 50
Cn1nc(-c2ccccc2)c2cc(C(=N)Nc3cccc(C(F)(F)F)c3)ncc21 | 17.8 | 20.9 | 21.4
N=C(Nc1cccc(C(F)(F)F)c1)c1cc2c(-c3ccccc3)n[nH]c2cn1 | 24.6 | 19.9 | 22.3
CN1CCN(c2ccc(NC(=N)c3cc4cnn(C)c4cn3)cc2)CC1 | 24 | 32.3 | 30.2
Cn1cc2cc(C(=N)Nc3ccccc3)ncc2n1 |  |  | > 50
COc1ccc(Cn2ncc3cc(C(=N)Nc4ccc(N5CCN(C)CC5)cc4)ncc32)cc1 | 5.3 | 6.1 | 5.7
Cn1nc(-c2ccccc2)c2cc(C(=N)Nc3ccccc3)ncc21 | 17.4 | 17.3 | 11.1
COc1ccc(Cn2nc(-c3ccccc3)c3cc(C(=N)Nc4cccc(C(F)(F)F)c4)nc(Nc4cc(OC)c(OC)c(OC)c4)c32)cc1 |  |  | > 50
Cn1cc2cc(C(=N)Nc3cccc(C(F)(F)F)c3)ncc2n1 |  |  | > 50
N=C(Nc1cccc(C(F)(F)F)c1)c1cc2c(-c3ccccc3)n[nH]c2c(NC2CCCCC2)n1 | 21.2 | 25 | 24.6
N=C(Nc1cccc(C(F)(F)F)c1)c1cc2c(-c3ccccc3)n[nH]c2c(N2CCOCC2)n1 | 6.8 | 17.3 | 13.3
COc1ccc(Cn2cc3cc(C(=N)Nc4ccc(N5CCN(C)CC5)cc4)ncc3n2)cc1 | 3.2 | 9.9 | 8
CN1CCN(c2ccc(NC(=N)c3cc4c(-c5ccccc5)n[nH]c4c(N4CCOCC4)n3)cc2)CC1 | 5.6 | 8.3 | 3.9
COc1ccc(Cn2ncc3cc(C(=N)Nc4ccccc4)ncc32)cc1 | 25.7 | 36 | 34.7
COc1ccc(Cn2ncc3cc(C(=N)Nc4cccc(C(F)(F)F)c4)ncc32)cc1 | 24.9 | 27.6 | 29.8
COc1ccc(Cn2nc(-c3ccccc3)c3cc(C(=N)Nc4cccc(C(F)(F)F)c4)ncc32)cc1 | 46.7 | > 50 | > 50
N=C(Nc1ccccc1)c1cc2c(-c3ccccc3)n[nH]c2c(N2CCOCC2)n1 | 4.8 | 6.8 | 6.8
COc1ccc(Cn2nc(-c3ccccc3)c3cc(C(=N)Nc4cccc(C(F)(F)F)c4)nc(NC4CCCCC4)c32)cc1 |  |  | > 50
COc1cc(Nc2nc(C(=N)Nc3ccccc3)cc3c(-c4ccccc4)n[nH]c23)cc(OC)c1OC | 3.9 | 5.8 | 4.5
N=C(Nc1ccccc1)c1cc2cn[nH]c2cn1 |  |  | > 50
Cn1ncc2cc(C(=N)Nc3ccccc3)ncc21 |  |  | > 50
